# Measurements as given in ChEMBL document CHEMBL5365503, “Design and Synthesis of 1,3,5-Triazines or Pyrimidines Containing Dithiocarbamate Moiety as PI3Kα Selective Inhibitors” (ACS Med Chem Lett, 2023).
# Columns and labels:
# [1] = target: Phosphatidylinositol 4,5-bisphosphate 3-kinase catalytic subunit alpha isoform (Homo sapiens, UniProt P42336); assay: Inhibition of N-terminal GST-fused full-length human PI3Kalpha (1 to 1068 residues) expressed in baculovirus expression system using PIP2 as substrate incubated for 1 hr in presence of ATP by ADP-Glo assay
# Sequence of Phosphatidylinositol 4,5-bisphosphate 3-kinase catalytic subunit alpha isoform (P42336 whole entry, the tested form may be a part, canonical isoform): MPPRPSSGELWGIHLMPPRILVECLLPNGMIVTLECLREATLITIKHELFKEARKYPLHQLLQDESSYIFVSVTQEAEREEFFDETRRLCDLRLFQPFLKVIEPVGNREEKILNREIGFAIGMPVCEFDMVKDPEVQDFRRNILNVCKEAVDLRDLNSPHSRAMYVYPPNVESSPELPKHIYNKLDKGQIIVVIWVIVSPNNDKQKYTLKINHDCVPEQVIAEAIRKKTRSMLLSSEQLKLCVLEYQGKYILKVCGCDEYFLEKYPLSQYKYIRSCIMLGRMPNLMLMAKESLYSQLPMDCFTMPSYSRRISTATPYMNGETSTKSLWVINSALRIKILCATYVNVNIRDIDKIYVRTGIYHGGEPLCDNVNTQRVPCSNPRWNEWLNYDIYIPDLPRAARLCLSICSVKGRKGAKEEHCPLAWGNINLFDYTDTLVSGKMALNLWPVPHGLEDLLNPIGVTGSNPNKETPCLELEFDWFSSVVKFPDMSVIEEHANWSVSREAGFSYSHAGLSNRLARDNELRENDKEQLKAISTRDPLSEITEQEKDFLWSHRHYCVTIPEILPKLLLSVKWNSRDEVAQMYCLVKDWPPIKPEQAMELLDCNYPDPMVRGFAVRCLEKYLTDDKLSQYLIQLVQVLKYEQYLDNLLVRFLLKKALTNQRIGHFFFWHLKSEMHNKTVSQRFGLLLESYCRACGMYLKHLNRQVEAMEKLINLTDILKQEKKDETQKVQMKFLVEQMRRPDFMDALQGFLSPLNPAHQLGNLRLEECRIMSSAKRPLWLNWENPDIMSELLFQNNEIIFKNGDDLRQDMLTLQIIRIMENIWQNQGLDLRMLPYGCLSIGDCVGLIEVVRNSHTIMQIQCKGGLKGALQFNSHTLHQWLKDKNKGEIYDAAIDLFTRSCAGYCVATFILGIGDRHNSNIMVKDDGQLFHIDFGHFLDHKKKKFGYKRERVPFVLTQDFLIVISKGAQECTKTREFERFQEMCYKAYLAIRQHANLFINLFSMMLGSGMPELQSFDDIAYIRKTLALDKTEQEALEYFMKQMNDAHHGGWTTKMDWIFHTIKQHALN
# [2] = target: T1, Phosphatidylinositol 4,5-bisphosphate 3-kinase catalytic subunit delta isoform (Homo sapiens, UniProt O00329); assay: Inhibition of N-terminal 6xHis-tagged recombinant full-length human PI3Kdelta expressed in baculovirus infected Sf21 insect cells by ADP-Glo assay
# T1 sequence (O00329 whole entry): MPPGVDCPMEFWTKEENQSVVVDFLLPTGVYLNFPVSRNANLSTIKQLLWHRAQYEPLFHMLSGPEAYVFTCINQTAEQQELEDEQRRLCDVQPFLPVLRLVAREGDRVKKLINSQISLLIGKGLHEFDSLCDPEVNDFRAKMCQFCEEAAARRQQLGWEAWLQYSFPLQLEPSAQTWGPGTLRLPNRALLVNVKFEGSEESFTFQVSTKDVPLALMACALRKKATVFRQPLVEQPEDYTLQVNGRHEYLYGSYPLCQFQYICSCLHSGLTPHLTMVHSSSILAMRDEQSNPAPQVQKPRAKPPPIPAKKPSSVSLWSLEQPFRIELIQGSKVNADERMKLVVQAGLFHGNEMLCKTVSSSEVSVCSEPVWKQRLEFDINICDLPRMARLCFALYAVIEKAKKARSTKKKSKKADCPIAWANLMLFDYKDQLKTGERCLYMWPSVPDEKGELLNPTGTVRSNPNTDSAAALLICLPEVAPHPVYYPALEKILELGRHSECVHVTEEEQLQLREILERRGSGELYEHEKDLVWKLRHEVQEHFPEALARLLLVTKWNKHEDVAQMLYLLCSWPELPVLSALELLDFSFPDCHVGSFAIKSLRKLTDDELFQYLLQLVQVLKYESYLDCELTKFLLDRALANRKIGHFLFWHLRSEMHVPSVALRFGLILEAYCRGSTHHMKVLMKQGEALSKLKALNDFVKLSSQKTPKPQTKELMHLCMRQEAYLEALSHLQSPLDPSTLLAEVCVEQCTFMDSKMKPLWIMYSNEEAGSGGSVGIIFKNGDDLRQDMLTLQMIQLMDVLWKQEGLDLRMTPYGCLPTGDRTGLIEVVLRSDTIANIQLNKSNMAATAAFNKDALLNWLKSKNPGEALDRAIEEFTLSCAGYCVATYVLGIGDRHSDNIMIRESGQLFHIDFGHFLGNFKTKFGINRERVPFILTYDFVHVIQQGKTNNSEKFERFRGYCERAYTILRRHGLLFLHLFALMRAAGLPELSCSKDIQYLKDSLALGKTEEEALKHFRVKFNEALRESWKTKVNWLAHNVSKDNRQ
# HCT-116 = assay: Antiproliferative activity against human HCT-116 cells assessed as inhibition of cell proliferation incubated for 96 hrs by MTT assay; format: functional, cell-based; settings: HCT-116, 96 h
# U-87 MG [3] = assay: Antiproliferative activity against human U-87 MG cells assessed as inhibition of cell proliferation incubated for 96 hrs by MTT assay; format: functional, cell-based, U-87MG ATCC
# [4] = target: Phosphatidylinositol 4,5-bisphosphate 3-kinase catalytic subunit gamma isoform (Homo sapiens, UniProt P48736); assay: Inhibition of human PI3Kgamma expressed in baculovirus infected Sf21 insect cells by ADP-Glo assay
# Sequence of Phosphatidylinositol 4,5-bisphosphate 3-kinase catalytic subunit gamma isoform (P48736 whole entry, canonical isoform): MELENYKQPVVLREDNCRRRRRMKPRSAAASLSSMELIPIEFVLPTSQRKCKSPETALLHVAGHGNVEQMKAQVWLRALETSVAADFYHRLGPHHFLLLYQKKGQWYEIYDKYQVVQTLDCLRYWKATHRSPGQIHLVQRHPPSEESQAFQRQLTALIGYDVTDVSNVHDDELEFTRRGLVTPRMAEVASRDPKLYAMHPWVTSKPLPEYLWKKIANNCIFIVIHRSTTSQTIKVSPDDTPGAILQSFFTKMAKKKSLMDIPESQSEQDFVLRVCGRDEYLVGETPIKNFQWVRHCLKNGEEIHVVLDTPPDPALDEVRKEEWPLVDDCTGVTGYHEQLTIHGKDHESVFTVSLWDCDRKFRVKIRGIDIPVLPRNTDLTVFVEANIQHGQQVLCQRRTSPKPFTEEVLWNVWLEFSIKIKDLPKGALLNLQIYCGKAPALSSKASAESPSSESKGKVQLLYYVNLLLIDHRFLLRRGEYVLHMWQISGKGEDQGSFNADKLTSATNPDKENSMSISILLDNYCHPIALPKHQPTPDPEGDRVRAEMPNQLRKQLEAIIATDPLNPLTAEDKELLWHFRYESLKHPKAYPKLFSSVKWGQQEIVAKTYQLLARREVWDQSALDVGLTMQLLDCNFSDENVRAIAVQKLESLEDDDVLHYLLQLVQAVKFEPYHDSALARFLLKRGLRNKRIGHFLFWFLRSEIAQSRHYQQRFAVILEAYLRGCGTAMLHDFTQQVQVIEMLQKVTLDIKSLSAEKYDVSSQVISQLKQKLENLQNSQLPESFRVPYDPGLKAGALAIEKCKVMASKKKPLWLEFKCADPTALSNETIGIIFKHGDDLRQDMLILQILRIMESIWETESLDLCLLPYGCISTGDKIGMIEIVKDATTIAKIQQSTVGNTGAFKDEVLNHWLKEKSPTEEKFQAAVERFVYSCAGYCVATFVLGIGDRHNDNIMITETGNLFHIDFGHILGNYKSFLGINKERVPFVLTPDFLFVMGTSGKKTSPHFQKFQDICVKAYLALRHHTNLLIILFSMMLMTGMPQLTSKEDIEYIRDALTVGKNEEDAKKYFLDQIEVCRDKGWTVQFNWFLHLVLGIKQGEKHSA
# [5] = target: Phosphatidylinositol 4,5-bisphosphate 3-kinase catalytic subunit beta isoform (Homo sapiens, UniProt P42338); assay: Inhibition of N-terminal 6xHis-tagged recombinant, full length human PI3Kbeta by ADP-Glo assay
# Sequence of Phosphatidylinositol 4,5-bisphosphate 3-kinase catalytic subunit beta isoform (P42338 whole entry, canonical isoform): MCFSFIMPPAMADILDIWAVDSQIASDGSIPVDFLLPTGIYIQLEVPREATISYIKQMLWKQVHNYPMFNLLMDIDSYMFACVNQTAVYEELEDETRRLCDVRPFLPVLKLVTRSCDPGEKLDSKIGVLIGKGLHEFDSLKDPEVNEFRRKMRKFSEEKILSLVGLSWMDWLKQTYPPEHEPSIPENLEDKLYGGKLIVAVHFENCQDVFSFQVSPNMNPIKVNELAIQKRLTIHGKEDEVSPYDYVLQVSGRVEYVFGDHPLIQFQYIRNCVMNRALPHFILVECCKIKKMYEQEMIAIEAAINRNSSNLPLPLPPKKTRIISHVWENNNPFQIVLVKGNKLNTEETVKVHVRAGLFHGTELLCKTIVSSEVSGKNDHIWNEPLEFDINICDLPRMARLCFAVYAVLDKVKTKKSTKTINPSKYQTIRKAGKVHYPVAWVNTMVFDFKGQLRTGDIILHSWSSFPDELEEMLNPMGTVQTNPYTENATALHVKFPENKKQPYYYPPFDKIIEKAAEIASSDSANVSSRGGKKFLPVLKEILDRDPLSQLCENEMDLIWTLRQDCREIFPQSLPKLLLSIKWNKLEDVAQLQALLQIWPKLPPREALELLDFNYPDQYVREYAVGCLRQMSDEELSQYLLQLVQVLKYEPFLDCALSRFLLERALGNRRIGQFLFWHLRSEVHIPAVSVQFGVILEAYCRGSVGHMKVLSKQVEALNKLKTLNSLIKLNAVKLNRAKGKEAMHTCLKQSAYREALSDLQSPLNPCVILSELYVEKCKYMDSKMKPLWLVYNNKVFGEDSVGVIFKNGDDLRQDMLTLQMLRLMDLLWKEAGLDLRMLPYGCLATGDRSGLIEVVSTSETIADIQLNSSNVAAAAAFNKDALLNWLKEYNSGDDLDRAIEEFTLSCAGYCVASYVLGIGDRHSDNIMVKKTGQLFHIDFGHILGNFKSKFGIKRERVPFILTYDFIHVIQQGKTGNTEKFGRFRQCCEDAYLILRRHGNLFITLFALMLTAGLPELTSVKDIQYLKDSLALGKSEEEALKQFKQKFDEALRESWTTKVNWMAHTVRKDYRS
# [6] = Toxicity in BALB/c mouse xenografted with human U-87 MG cells assessed as drug tolerance at 40 mg/kg/day, ip for 16 days; format: organism-based; settings: in vivo, 384 h, time 16 day
# Method in brief: (§1)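 U87-MG xenograft mice treated once tumours averaged ~100 mm³. Dosing was 40 mg/kg/day intraperitoneally, once daily for 16 days. Tumour volume and body weight of each mouse were recorded on days 1, 4, 8, 11, 15 and 17.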
# [7] = Metabolic stability in rat liver microsomes assessed as compound remaining […] measured upto 60 mins in presence of NADPH by LC-MS/MS analysis; format: ADME, Microsome; settings: read-out: Stability
# [8] = Toxicity in BALB/c mouse xenografted with human U-87 MG cells assessed as body weight loss at 40 mg/kg/day, ip for 16 days; format: organism-based; settings: in vivo, 384 h, time 16 day; method in brief: as §1
# U-87 MG [9] = assay: Antitumor activity against human U-87 MG cells xenografted in BALB/c mouse assessed as tumor growth inhibition at 40 mg/kg/day, ip for 16 days relative to control; format: functional, U-87MG ATCC; settings: 384 h, time 16 day, read-out: TGI
# Method in brief: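 U87-MG xenografts in mice; dosing began once mean tumor volume reached about 100 mm³. Given 40 mg/kg/day intraperitoneally, once daily for 16 days.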
# [10] = Metabolic stability in rat liver microsomes assessed as half life […] measured upto 60 mins in presence of NADPH by LC-MS/MS analysis; format: ADME, Microsome
# [11] = Metabolic stability in rat liver microsomes assessed as compound remaining […] measured upto 60 mins by LC-MS/MS analysis; format: ADME, Microsome; settings: read-out: Stability
# [12] = Metabolic stability in rat liver assessed as intrinsic clearance […] measured upto 60 mins in presence of NADPH by LC-MS/MS analysis; format: ADME; settings: read-out: CLH
# [13] = Toxicity in BALB/c mouse xenografted with human U-87 MG cells assessed as animal mortality at 40 mg/kg/day, ip for 16 days; format: organism-based; settings: in vivo, 384 h, time 16 day; method in brief: as §1
# [14] = Metabolic stability in rat liver microsomes assessed as intrinsic clearance […] measured upto 60 mins in presence of NADPH by LC-MS/MS analysis; format: ADME, Microsome; settings: read-out: CLH
compound,measurement,setting,value
COc1cccc2c1nc(C(F)F)n2-c1nc(N2CCOCC2)cc(N2CCN(C(=S)SCC(=O)NC3CCCCC3)CC2)n1,IC50,[1],0.012 µM
COc1cccc2c1nc(C(F)F)n2-c1nc(N2CCOCC2)cc(N2CCN(C(=S)SCC(=O)N3CCOCC3)CC2)n1,IC50,[2],> 0.05 µM
same,IC50,HCT-116,1.53 µM
same,IC50,U-87 MG [3],1.22 µM
same,IC50,[1],0.0012 µM
same,IC50,[4],0.035 µM
same,IC50,[5],> 0.05 µM
COCCSC(=S)N1CCN(c2cc(N3CCOCC3)nc(-n3c(C(F)F)nc4c(OC)cccc43)n2)CC1,IC50,[1],0.017 µM
COc1cccc2c1nc(C(F)F)n2-c1nc(N2CCOCC2)nc(N2CCN(C(=S)SCC(=O)N(C)C)CC2)n1,IC50,HCT-116,2.78 µM
same,IC50,U-87 MG [3],1.1 µM
same,IC50,[1],0.0008 µM
CCN(CC)C(=O)CSC(=S)N1CCN(c2nc(N3CCOCC3)nc(-n3c(C(F)F)nc4c(OC)cccc43)n2)CC1,IC50,[1],0.0011 µM
COc1cccc2c1nc(C(F)F)n2-c1nc(N2CCOCC2)nc(N2CCN(C(=S)SCCN(C)C)CC2)n1,IC50,[1],0.063 µM
COc1cccc2c1nc(C(F)F)n2-c1nc(N2CCOCC2)nc(N2CCN(C(=S)SCC(=O)N3CCN(S(C)(=O)=O)CC3)CC2)n1,Activity,[6],Non-Toxic
same,remaining at 1 h,[7],11.2%
same,IC50,[2],> 0.05 µM
same,Activity,[8],Non-Toxic
same,inhibition in vivo at 40 mg/kg/day,U-87 MG [9],42%
same,half-life,[10],21.5 min
same,IC50,HCT-116,0.83 µM
same,remaining at 1 h,[11],68.2%
same,IC50,U-87 MG [3],1.25 µM
same,IC50,[1],0.0012 µM
same,CLint scaled,[12],116 mL/min/kg
same,IC50,[4],0.042 µM
same,Activity,[13],Non-Toxic
same,IC50,[5],> 0.05 µM
same,microsomal CLint,[14],64 µL/min/mg
COc1cccc2c1nc(C(F)F)n2-c1nc(N2CCOCC2)cc(N2CCN(C(=S)SCCN(C)C)CC2)n1,IC50,[1],0.034 µM
CCN(CC)CCSC(=S)N1CCN(c2nc(N3CCOCC3)nc(-n3c(C(F)F)nc4c(OC)cccc43)n2)CC1,IC50,[1],0.038 µM
COc1cccc2c1nc(C(F)F)n2-c1nc(N2CCOCC2)nc(N2CCN(C(=S)SCCN3CCCCC3)CC2)n1,IC50,[1],0.042 µM
CCN(CC)C(=O)CSC(=S)N1CCN(c2cc(N3CCOCC3)nc(-n3c(C(F)F)nc4c(OC)cccc43)n2)CC1,IC50,[1],0.0013 µM
COc1cccc2c1nc(C(F)F)n2-c1nc(N2CCOCC2)nc(N2CCN(C(=S)SCCN3CCCC3)CC2)n1,IC50,[1],0.02 µM
COc1cccc2c1nc(C(F)F)n2-c1nc(N2CCOCC2)nc(N2CCN(C(=S)SCC(=O)NC3CCCCC3)CC2)n1,IC50,[1],0.0051 µM
COc1cccc2c1nc(C(F)F)n2-c1nc(N2CCOCC2)cc(N2CCN(C(=S)SCC(=O)N3CCCC3)CC2)n1,IC50,HCT-116,1.23 µM
same,IC50,U-87 MG [3],1.99 µM
same,IC50,[1],0.0014 µM
COc1cccc2c1nc(C(F)F)n2-c1nc(N2CCOCC2)nc(N2CCN(C(=S)SCCN3CCN(C)CC3)CC2)n1,IC50,[1],0.0091 µM
COCCSC(=S)N1CCN(c2nc(N3CCOCC3)nc(-n3c(C(F)F)nc4c(OC)cccc43)n2)CC1,IC50,[1],0.021 µM
COc1cccc2c1nc(C(F)F)n2-c1nc(N2CCOCC2)cc(N2CCN(C(=S)SCC(=O)N(C)C)CC2)n1,IC50,[2],> 0.05 µM
same,IC50,HCT-116,2.2 µM
same,IC50,U-87 MG [3],2.04 µM
same,IC50,[1],0.0018 µM
same,IC50,[4],0.033 µM
same,IC50,[5],> 0.05 µM
COc1cccc2c1nc(C(F)F)n2-c1nc(N2CCOCC2)nc(N2CCN(C(=S)SCC(=O)NC3CCCC3)CC2)n1,IC50,[1],0.0028 µM
COc1cccc2c1nc(C(F)F)n2-c1nc(N2CCOCC2)cc(N2CCN(C(=S)SCC(=O)NC3CCC3)CC2)n1,IC50,[1],0.0033 µM
COc1cccc2c1nc(C(F)F)n2-c1nc(N2CCOCC2)cc(N2CCN(C(=S)SCC(=O)NC3CC3)CC2)n1,IC50,[1],0.0027 µM
COc1cccc2c1nc(C(F)F)n2-c1nc(N2CCOCC2)cc(N2CCN(C(=S)SCC(=O)NC3CCCC3)CC2)n1,IC50,[1],0.034 µM
COc1cccc2c1nc(C(F)F)n2-c1nc(N2CCOCC2)nc(N2CCN(C(=S)SCC(N)=O)CC2)n1,IC50,[1],0.0016 µM
COc1cccc2c1nc(C(F)F)n2-c1nc(N2CCOCC2)nc(N2CCN(C(=S)SCCN3CCOCC3)CC2)n1,IC50,[1],0.029 µM
COc1cccc2c1nc(C(F)F)n2-c1nc(N2CCOCC2)nc(N2CCN(C(=S)SCC(=O)N3CCCC3)CC2)n1,IC50,[1],0.0009 µM
COc1cccc2c1nc(C(F)F)n2-c1nc(N2CCOCC2)nc(N2CCN(C(=S)SCC(=O)N3CCOCC3)CC2)n1,IC50,HCT-116,1.11 µM
same,IC50,U-87 MG [3],0.6 µM
same,IC50,[1],0.0007 µM
COc1cccc2c1nc(C(F)F)n2-c1nc(N2CCOCC2)nc(N2CCN(C(=S)SCC(=O)NC3CCC3)CC2)n1,IC50,[1],0.0016 µM
FC(F)c1nc2ccccc2n1-c1nc(N2CCOCC2)nc(N2CCOCC2)n1 [ZSTK-474],Activity,[6],Non-Toxic
same,remaining at 1 h,[7],19.6%
same,Activity,[8],Non-Toxic
same,inhibition in vivo at 40 mg/kg/day,U-87 MG [9],72%
same,half-life,[10],25.7 min
same,IC50,HCT-116,0.71 µM
same,remaining at 1 h,[11],100%
same,IC50,U-87 MG [3],0.13 µM
same,CLint scaled,[12],97 mL/min/kg
same,Activity,[13],Non-Toxic
same,microsomal CLint,[14],54 µL/min/mg
COc1cccc2c1nc(C(F)F)n2-c1nc(N2CCOCC2)nc(N2CCN(C(=S)SCC(=O)N3CCN(C4CCCC4)CC3)CC2)n1,IC50,[1],0.0025 µM
COc1cccc2c1nc(C(F)F)n2-c1nc(N2CCOCC2)cc(N2CCN(C(=S)SCCN3CCOCC3)CC2)n1,IC50,[1],0.081 µM
COc1cccc2c1nc(C(F)F)n2-c1nc(N2CCOCC2)nc(N2CCN(C(=S)SCC(=O)NC3CC3)CC2)n1,IC50,[1],0.0014 µM
COc1cccc2c1nc(C(F)F)n2-c1nc(N2CCOCC2)nc(N2CCN(C(=S)SCC(=O)N3CCN(C)CC3)CC2)n1,IC50,HCT-116,0.98 µM
same,IC50,U-87 MG [3],1.67 µM
same,IC50,[1],0.0014 µM
COc1cccc2c1nc(C(F)F)n2-c1nc(N2CCOCC2)cc(N2CCN(C(=S)SCC(N)=O)CC2)n1,IC50,[1],0.0025 µM
COc1cccc2c1nc(C(F)F)n2-c1nc(N2CCOCC2)cc(N2CCN(C(=S)SCCN3CCN(C)CC3)CC2)n1,IC50,[1],0.12 µM
